According to article PMC8970626 (Biochemistry, 2022):
Substitutions are numbered along the chain they refer to. Names may count otherwise. “And” between values parts separate entries of the source, which are not always exact repeats. Equal values may be shown once.

Experiments:
human CYP24A1 (hCYP24A1) = target: T1, human CYP24A1 (hCYP24A1) (Homo sapiens, UniProt Q07973); test: Spectral ligand binding assay with hCYP24A1; conditions: for spectral response on titration (type-I, high-spin transition): hCYP24A1 without hAdx
T1 sequence (Q07973 36-514): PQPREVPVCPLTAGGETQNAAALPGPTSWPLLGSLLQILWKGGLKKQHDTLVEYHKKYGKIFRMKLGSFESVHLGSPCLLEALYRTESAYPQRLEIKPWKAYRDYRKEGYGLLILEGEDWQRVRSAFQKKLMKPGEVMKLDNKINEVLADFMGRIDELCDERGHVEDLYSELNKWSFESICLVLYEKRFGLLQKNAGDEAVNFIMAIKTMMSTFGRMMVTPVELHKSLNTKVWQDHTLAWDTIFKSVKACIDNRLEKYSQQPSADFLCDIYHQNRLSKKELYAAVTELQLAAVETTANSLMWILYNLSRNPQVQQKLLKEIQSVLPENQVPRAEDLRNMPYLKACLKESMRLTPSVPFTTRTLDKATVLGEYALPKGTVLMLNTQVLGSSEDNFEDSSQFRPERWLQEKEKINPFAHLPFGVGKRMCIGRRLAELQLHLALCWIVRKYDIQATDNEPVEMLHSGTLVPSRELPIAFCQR

rat CYP24A1 = conditions: cited from earlier work
hCYP24A1 = target: T2, hCYP24A1 (Homo sapiens, UniProt Q07973); test: Reconstituted hCYP24A1 functional assay; format: biochemical; conditions: D72N_D76N hAdx double mutant; substrate 5 μM
T2 sequence (Q07973 36-514): T1 sequence (Q07973 36-514)
T2 sequence (P10109 61-184 D132N/D136N partner): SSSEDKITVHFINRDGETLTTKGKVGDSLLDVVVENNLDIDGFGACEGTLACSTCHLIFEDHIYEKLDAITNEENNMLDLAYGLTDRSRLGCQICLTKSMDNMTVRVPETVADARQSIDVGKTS

rat CYP24A1 (rCYP24A1) = target: T3, rat CYP24A1 (rCYP24A1) (Rattus norvegicus, UniProt Q09128); test: Spectral ligand binding assay with rCYP24A1; conditions: rCYP24A1, no Adx
T3 sequence (Q09128 36-514): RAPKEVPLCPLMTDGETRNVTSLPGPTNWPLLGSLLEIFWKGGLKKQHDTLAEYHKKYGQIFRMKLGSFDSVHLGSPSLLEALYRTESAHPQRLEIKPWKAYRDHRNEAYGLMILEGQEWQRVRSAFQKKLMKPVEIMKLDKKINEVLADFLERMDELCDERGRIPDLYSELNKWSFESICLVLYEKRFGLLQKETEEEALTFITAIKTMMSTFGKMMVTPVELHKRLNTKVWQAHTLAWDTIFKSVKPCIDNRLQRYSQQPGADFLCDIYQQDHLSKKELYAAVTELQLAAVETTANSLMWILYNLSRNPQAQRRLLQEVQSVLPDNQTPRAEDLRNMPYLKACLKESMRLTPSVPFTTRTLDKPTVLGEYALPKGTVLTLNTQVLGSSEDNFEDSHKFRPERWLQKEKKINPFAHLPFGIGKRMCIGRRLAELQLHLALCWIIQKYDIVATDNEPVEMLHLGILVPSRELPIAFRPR
Procedure, shortened: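 UV-visible difference-spectra titration at ambient temperature with enzyme at 1 μM in 10 mM potassium phosphate. Ligand added from DMSO stock, solvent ≤2%, with 8 min incubation per point before each wavelength scan. Where Adx was present, 10 μM hAdx (WT or L80V) was baselined in the cuvette before enzyme and ligand.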

[1] = target: T4, human cytochrome P450 24A1 (hCYP24A1), cleaved and separated from the hAdx_hCYP24A1 fusion (human, UniProt Q07973 36-514); test: cross-linking
T4 sequence (looked up): T1 sequence (Q07973 36-514)

Molecule: C=C1/C(=C\C=C2/CCC[C@]3(C)[C@@H]([C@H](C)CCCC(C)C)CC[C@@H]23)C[C@@H](O)C[C@@H]1O [1α(OH)D]
- Kd (human CYP24A1 (hCYP24A1); +hAdx (WT, 10-fold, 10 μM)): 700 ± 50 nM
- ΔAmax (human CYP24A1 (hCYP24A1); +hAdx (WT, 10-fold, 10 μM)): 0.055 ± 0.004 AU
- Kd (human CYP24A1 (hCYP24A1); hCYP24A1 1 μM, no hAdx): 400 ± 100 nM
- ΔAmax (human CYP24A1 (hCYP24A1); hCYP24A1 1 μM, no hAdx): 0.04 ± 0.008 AU
- spectral response on titration (type-I, high-spin transition) (human CYP24A1 (hCYP24A1)): type-I response, albeit with a more noticeable increase in the high-spin transition
- substrate quality for rat CYP24A1 (rat CYP24A1): poor substrate

Molecule: C=C1/C(=C/C=C2\CCC[C@@]3(C)C2CC[C@@H]3C(C)CCC(O)C(C)(C)O)C[C@@H](O)C[C@@H]1O (stereo partly drawn) [1α,24,25(OH)3D]
- Kd (human CYP24A1 (hCYP24A1); +hAdx (WT, 10-fold, 10 μM)): 4000 ± 40 nM
- ΔAmax (human CYP24A1 (hCYP24A1); +hAdx (WT, 10-fold, 10 μM)): 0.04 ± 0.003 AU
- spectral response on titration (type-I, high-spin transition) (human CYP24A1 (hCYP24A1)): only a minimal type-I response

Molecule: C=C1/C(=C\C=C2/CCC[C@]3(C)[C@@H]([C@H](C)CCCC(C)(C)O)CC[C@@H]23)C[C@@H](O)C[C@@H]1O [1α,25(OH)2D]
- ΔAmax (human CYP24A1 (hCYP24A1); 10-fold excess of D72N_D76N hAdx): 0.02 ± 0.002 AU
- ΔAmax (human CYP24A1 (hCYP24A1); 10-fold excess of L80I hAdx): 0.04 ± 0.003 AU
- ΔAmax (human CYP24A1 (hCYP24A1); 10-fold excess of L80Q hAdx): 0.02 ± 0.001 AU
- ΔAmax (human CYP24A1 (hCYP24A1); 10-fold excess of L80V hAdx): 0.04 ± 0.003 AU
- ΔAmax (human CYP24A1 (hCYP24A1); +hAdx (WT, 10-fold, 10 μM)): 0.03 ± 0.004 AU
- ΔAmax (human CYP24A1 (hCYP24A1); hCYP24A1 1 μM, no hAdx): 0.03 ± 0.004 AU and 0.03 ± 0.005 AU
- spectral response on titration (type-I, high-spin transition) (human CYP24A1 (hCYP24A1)): type-I transition of the Soret band
- substrate remaining (hCYP24A1): approximately 60%
- ΔAmax (rat CYP24A1 (rCYP24A1)): 0.05 ± 0.004 AU

Molecule: C=C1CC[C@H](O)C/C1=C/C=C1\CCC[C@]2(C)[C@@H]([C@H](C)CCCC(C)(C)O)CC[C@@H]12 [25(OH)D]
- spectral response on titration (type-I, high-spin transition) (human CYP24A1 (hCYP24A1)): no measureable high-spin form is detected
- binding affinity relative to other substrates (human CYP24A1 (hCYP24A1); interaction could not be saturated): likely binds with a weaker affinity than the other substrates tested

B1: human adrenodoxin (hAdx), unfused, wild type (natural protein)
chain: T2 sequence (P10109 61-184 D132N/D136N partner) with N72D, N76D
- binding result [1]: binds

B2: human adrenodoxin mutant L80Q (natural protein)
chain: T2 sequence (P10109 61-184 D132N/D136N partner) with N72D, N76D, L80Q
- binding result [1]: binds

B3: human adrenodoxin mutant L80I (natural protein)
chain: T2 sequence (P10109 61-184 D132N/D136N partner) with N72D, N76D, L80I
- binding result [1]: binds

B4: human adrenodoxin mutant L80V (natural protein)
chain: T2 sequence (P10109 61-184 D132N/D136N partner) with N72D, N76D, L80V
- binding result [1]: binds
